M5 ag – CHRM5 agonism in calcium assay; activation, % at 3 µM; AID 624037; P08912; hit rate 0.19% among 360,000; CHO-K1 hM5 cells, Fluo-8 calcium fluorescence; 0% DMSO wells, 100% maximal acetylcholine response;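 active means activation above the run's mean over test compounds plus 3 SD, cut at about 23% in these data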;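 further: signal is peak over basal fluorescence ratio across the kinetic read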
Target sequence (P08912 whole entry, looked up): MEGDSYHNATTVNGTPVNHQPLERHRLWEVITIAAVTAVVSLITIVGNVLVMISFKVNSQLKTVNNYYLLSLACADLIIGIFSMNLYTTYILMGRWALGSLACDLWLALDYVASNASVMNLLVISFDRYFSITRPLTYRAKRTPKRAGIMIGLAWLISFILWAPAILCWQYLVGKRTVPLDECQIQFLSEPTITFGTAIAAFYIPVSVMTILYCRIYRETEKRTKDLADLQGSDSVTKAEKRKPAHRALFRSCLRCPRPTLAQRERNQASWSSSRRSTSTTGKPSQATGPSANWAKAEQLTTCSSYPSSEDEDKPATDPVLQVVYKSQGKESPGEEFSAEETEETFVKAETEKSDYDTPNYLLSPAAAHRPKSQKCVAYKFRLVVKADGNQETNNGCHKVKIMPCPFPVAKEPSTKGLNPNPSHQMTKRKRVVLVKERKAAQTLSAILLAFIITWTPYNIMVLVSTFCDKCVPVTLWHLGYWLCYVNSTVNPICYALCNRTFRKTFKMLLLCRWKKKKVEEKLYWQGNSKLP
M5 antag – antagonists of human muscarinic M5 receptor (CHRM5); inhibition, % at 3 µM; P08912; AID 624040; CHO-hM5 cells, Fluo-8 calcium fluorescence, ACh EC80; hit rate 0.59% among 360,000;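 active means inhibition above a per-plate cutoff, the mean of that plate's test compounds plus 3 SD, cut at about 27% in these data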
M5 PAM – CHRM5 positive allosteric modulation; activation, % at 3 µM; CHO-K1 hM5, Fluo-8 calcium, ACh EC20 PAM; 0% = ACh EC20, 100% = ACh EC100; hit rate 0.3% among 360,000; P08912;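 active means activation above the run cutoff, the mean activation of all test compounds plus 3 SD, cut at about 18% in these data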
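Test system: CHO-K1 hM5 cells / Doses: single-point, 3 µM nominal / Times: Post-acetylcholine fluorescence recording 140 s / Technique: Fluo-8 calcium fluorescence / Measure: Max/basal fluorescence ratio as % of EC20–EC100 ACh window / Benchmarks: low control EC20 acetylcholine (0%), high control EC100 acetylcholine (100%) / Replicates: one well per compound, no replicates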
CHRM1 agonist – agonists of human M1 muscarinic receptor | P11229 | CHO-K1 hM1, Fluo-8 calcium fluorescence, agonist mode; 0% DMSO, 100% acetylcholine EC100 | activation, % at 3 µM | hit rate 0.33% among 360,000;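 active means activation above the run's mean compound activation plus 3 SD, cut at about 16% in these data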;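 further: peak over basal fluorescence ratio within a 140 s kinetic read after compound addition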
M1 PAM – human CHRM1 positive allosteric modulation; CHO-K1 hM1, Fluo-8 calcium fluorescence, ACh EC20; 0% = ACh EC20, 100% = maximal ACh; activation, % at 3 µM; hit rate 0.088% among 360,000; P11229; AID 588819; in the data active means activation above about 19%, passing the limit was not always enough
CHRM1 antagonist – human CHRM1 antagonism | P11229 | CHO-K1 hM1, Fluo-8 calcium fluorescence, ACh EC80 antagonist | inhibition, % at 3 µM | hit rate 1.3% among 360,000 | AID 588852;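 active means percent inhibition above its own plate's cutoff, namely the mean of that plate's compound wells plus 3 SD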;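 further: peak over basal fluorescence ratio during 140 s after agonist addition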
Large screens that a line does not name were inactive. In the library only some 2% were active in any assay of this set; here they are far more common.

CSC[C@H]1CN(CCc2ccccc2)C(=O)[C@@H]1CC(=O)Nc1ccccc1	none
CC(C)[C@@H]1Cc2[nH]c(=O)[nH]c(=O)c2[C@H](c2ccc(F)cc2)O1	none (no result: CHRM1 agonist, M1 PAM, CHRM1 antagonist)
CC(=O)c1cccc(OCc2cc(C(=O)N3CCC(N4CCCCC4)CC3)no2)c1	CHRM1 antagonist 48
CCC1CCCCN1CCCNC(=O)CC1Oc2ccccc2NC1=O (centres undefined)	none
CN1CCN(C2CN(Cc3cn(Cc4ccccc4)nn3)S(=O)(=O)C2)CC1 (centres undefined)	none (no result: CHRM1 agonist, M1 PAM, CHRM1 antagonist)
CCOC1=C2[C@@H](CN(S(=O)(=O)c3ccc(C)cc3)[C@H]2c2ccccc2F)[C@H]2C(=O)N(c3ccccc3)C(=O)[C@H]2C1	none
CCC(C)[C@H]1CNC(=O)C(=O)N1CC1CCCCC1 (some centres undefined)	none (no result: CHRM1 agonist, M1 PAM, CHRM1 antagonist)
CN(C)CCCN(Cc1ccccc1)C(=S)Nc1ccc(F)c(Cl)c1	CHRM1 antagonist 38.3
O=C(NCc1ccc(Cl)c(Cl)c1)c1cc(C2CCCCN2C(=O)c2ccccc2)on1 (centres undefined)	none
COc1cccc(S(=O)(=O)Nc2ccc3c(c2)[C@H]2C[C@H](CC(=O)N[C@@H](C)c4ccccc4)O[C@H](CO)[C@H]2O3)c1	none
O=C(Nc1ncnc2c1ncn2[C@@H]1O[C@H](/C=C/C(=O)N2CCN(c3ccc(F)cc3)CC2)[C@@H](O)[C@H]1O)c1ccccc1	none
CN(C)c1ccc(C=Cc2nccc3ccccc23)cc1	M5 ag 29, M5 antag 29, CHRM1 agonist 27, CHRM1 antagonist 41
CC1CCN(CCCCOc2cccc(Br)c2)CC1	CHRM1 antagonist 83
Nc1[nH]c(C(=O)c2ccccc2)c(-c2cccnc2)c1C(=O)NC1CCCCC1	none (no result: CHRM1 agonist, M1 PAM, CHRM1 antagonist)
Cc1ccc(-n2c(SCC(N)=O)nnc2-c2ccc(S(=O)(=O)N3CCCCC3)cc2)c(C)c1	CHRM1 antagonist 91
CC(=O)c1ccc(N2CCN(C(=O)/C=C/c3ccc(S(=O)(=O)NCc4ccco4)cc3)CC2)cc1	CHRM1 antagonist 39.2
O=C(NCC(F)(F)F)c1cc2c(c(-c3cccc(-c4ccccc4F)c3)n1)[C@@H](CCO)N(C(=O)CC1CC1)C2	none (no result: CHRM1 agonist, M1 PAM, CHRM1 antagonist)
C/C=C(/C)C(=O)O[C@@H]1[C@H](OC(=O)C=C(C)C)c2c(ccc3ccc(=O)oc23)OC1(C)C	none
CCC1CCCCN1CCCNC(=O)c1ccc2c(c1)N(Cc1c(F)cccc1Cl)C(=O)CS2 (centres undefined)	M5 antag 75.5, CHRM1 antagonist 99.8
O=C(c1ccc(Br)c(S(=O)(=O)N2CCOCC2)c1)N1CCN(C/C=C/c2ccccc2)CC1	CHRM1 antagonist 69.9
CC(C)Oc1cccc(-c2cc(C(=O)N3CCN(S(C)(=O)=O)CC3)c3ccccc3n2)c1	none
CN(CC(=O)Nc1ccc(C(N)=O)cc1)CC(=O)Nc1ccccc1Br	none
Fc1ccc(C[n+]2csc3ccccc32)cc1	M5 ag 46, M5 antag 43
CC1(C(=O)NCc2ccccc2)CN(S(C)(=O)=O)CC(=O)N1CCc1ccc(O)cc1 (centres undefined)	none (no result: CHRM1 agonist, M1 PAM, CHRM1 antagonist)
CC1=C(C(=O)N(C(C)C)C(C)C)CC(CC(=O)NC(c2ccccc2)c2ccccc2)C(=O)N1Cc1ccc(C(C)(C)C)cc1 (centres undefined)	none
Cc1cc(C)cc(NC(=S)N2C3CCCC2CC(NC(=O)C2CC2)C3)c1 (centres undefined)	CHRM1 antagonist 27.0
CC(C)C[C@@H]1CN(CCCC[C@H]2CNC(=O)C(=O)N2CCC2CCCCC2)C(=O)C(=O)N1CCc1ccc(O)cc1	none (no result: CHRM1 agonist, M1 PAM, CHRM1 antagonist)
Cc1ccc(NS(=O)(=O)c2ccc(C(=O)N3CC(C)CC(C)C3)cc2)cc1 (centres undefined)	M5 ag 56, M5 antag 31, CHRM1 agonist 60, CHRM1 antagonist 53
CCOc1cc(OCC)cc(C(=O)N2CCC[C@H]2C(=O)N2CCC[C@H]2C(=O)N[C@H](C)c2ccccc2)c1	none (no result: CHRM1 agonist, M1 PAM, CHRM1 antagonist)
CC(C)Cc1ccc(C(C)CC2=CCC(CN(C)C)C2=O)cc1 (centres undefined)	none
CC1(C(=O)Nc2ccc3c(c2)OCCO3)CN(S(C)(=O)=O)CC(=O)N1CCCN1CCOCC1 (centres undefined)	none (no result: CHRM1 agonist, M1 PAM, CHRM1 antagonist)
CCCCn1nnnc1C1(C)CCC(=O)N1CCc1ccc(OC)c(OC)c1 (centres undefined)	none (no result: CHRM1 agonist, M1 PAM, CHRM1 antagonist)
CCCCOc1ccc(C(O)C(CN2CCOCC2)c2ccccc2)cc1 (centres undefined)	none
CCCC(=O)N(Cc1cc2cc(OC)ccc2[nH]c1=O)c1ccc(OC)cc1	none
COc1ccc(NC(=O)COC(=O)c2c3c(nc4ccccc24)CCCC3)cc1Cl	CHRM1 antagonist 22
COc1ccc(C(=O)N2CCC(C)(C(=O)O)C2)cc1OC (centres undefined)	none
CCNC(=O)C1(C)CCCN(Cc2ccccc2-c2ccccc2)C1 (centres undefined)	none
CC(=O)N(C)C[C@H]1Oc2ncc(Br)cc2C(=O)N([C@H](C)CO)C[C@@H]1C	none
CCCCCC(=O)N1C[C@@H](n2cc(C3CC3)nn2)[C@H](O)C[C@@H]1c1ccc(C)cc1	none
COC(=O)/C=C1\OCc2c(F)cccc21	none (no result: CHRM1 agonist, M1 PAM, CHRM1 antagonist)
C#Cc1ccc([C@@H]2C=C(C(=O)Nc3ccccc3)O[C@H](OCC)[C@H]2CCCO)cc1	none
COC(=O)CNC(=O)CN1C(=O)NC2(CCCc3ccccc32)C1=O (centres undefined)	none
NC(=O)NC(=O)COC(=O)CC12CC3CC(CC(C3)C1)C2	M5 PAM 20.2
Cc1ccccc1OC(C)C(=O)Nc1ccc(S(=O)(=O)N2CCCC2)cc1 (centres undefined)	CHRM1 antagonist 88.5
CCOc1ccc(NCc2cccn2-c2nnc(N3CCC(C(=O)NCCCN4CCCCC4)CC3)s2)cc1	CHRM1 antagonist 63
CCOC(=O)C1=C(CS(=O)(=O)c2ccc(C)cc2)NC(=O)NC1c1ccc(O)c(OC)c1 (centres undefined)	M5 PAM 20
CSc1nc(N)nc2c1ncn2C1OC(CO)C(O)C1O (centres undefined)	M5 antag 32.5
CCOC(=O)C1CCCN(C2CCN(Cc3nc(Cc4ccccc4)no3)CC2)C1 (centres undefined)	CHRM1 agonist 17
COC(=O)C1C2C=CC3(CN(Cc4cccs4)C(=O)C13)O2 (centres undefined)	M5 PAM 21
CC1CCCC(C)N1CCCNC(=O)c1ccc2c(c1)NC(=O)c1ccccc1S2 (centres undefined)	CHRM1 antagonist 84
CC(Sc1ccc(Cl)cc1)C(=O)Nc1ccc(S(=O)(=O)N2CCOCC2)cc1 (centres undefined)	M5 ag 38.8, CHRM1 agonist 22.4
O=C(Nc1ccccc1)Nc1nc(-c2ccc(Cl)cc2)cs1	none
OCC[C@H]1C[C@@H](O)[C@H](O)[C@]2(CCc3ccccc3CO2)O1	CHRM1 agonist 18
O=C(c1cc(Br)c(Br)s1)N1CCN(c2ccccn2)CC1	CHRM1 antagonist 38.8
COc1ccc(-c2csc(C(O)c3ccc(F)c(F)c3)n2)cc1 (centres undefined)	none
CN(CC(=O)Nc1ccccc1Br)C(=O)CNC(=O)c1cccs1	CHRM1 antagonist 33.6
COc1cccc(C(=O)N2CCC[C@H]2C(=O)N2CCC[C@H]2C(=O)N[C@@H](C)c2ccccc2)c1	none (no result: CHRM1 agonist, M1 PAM, CHRM1 antagonist)
CC(=O)Nc1cc(-c2ccc(N)nc2)cn2c(-c3cccc(C(F)(F)F)c3)cnc12	none
COc1ccc(C(=O)NC2CCc3ccccc32)cc1OC1CCN(C(C)C)CC1 (centres undefined)	M5 antag 28
Cc1ccc(S(=O)(=O)n2c(=O)oc3ccccc32)cc1	none
Cc1ncccc1C(=O)N1CCCC(c2cc(C(=O)Nc3ccc(C(C)(C)C)cc3)no2)C1 (centres undefined)	none

Screening data as filed in PubChem BioAssay.
